Experimental data reported in ChEMBL document CHEMBL1153843, “Synthesis and biological evaluation of novel luteolin derivatives as antibacterial agents” (2009).
In brackets after ≈: the same amount, converted by molar mass.

How the values were obtained:
Format in all cases: functional
Bacillus subtilis = assay: Antibacterial activity against Bacillus subtilis after 24 hrs by MTT method
Outline: (§1)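 MIC by broth microdilution in MH medium, with MTT colorimetric read-out. Compounds come from a 50 mg/mL DMSO stock and are serially diluted in the plates. Inoculum is about 10⁵ cfu/mL, incubated at 37 °C for 24 h. The MIC is first read visually. MTT at 2 mg/mL in PBS (0.01 mol/L, pH 7.4) is then added, with a further 4–5 h at room temperature.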

Staphylococcus aureus = assay: Antibacterial activity against Staphylococcus aureus after 24 hrs by MTT method; outline: as §1
Pseudomonas fluorescens = assay: Antibacterial activity against Pseudomonas fluorescens after 24 hrs by MTT method; outline: as §1
Escherichia coli = assay: Antibacterial activity against Escherichia coli after 24 hrs by MTT method; outline: as §1

| MIC (Bacillus subtilis) [mg/L] | MIC (Staphylococcus aureus) [mg/L] | MIC (Pseudomonas fluorescens) [mg/L] | MIC (Escherichia coli) [mg/L] | Structure (SMILES) |
| --- | --- | --- | --- | --- |
| 12.5 (≈ 29.8 µM) | 25 (≈ 59.6 µM) | 12.5 (≈ 29.8 µM) | 25 (≈ 59.6 µM) | O=c1cc(-c2ccc3c(c2)OCCO3)oc2cc(OCCBr)cc(O)c12 |
| 12.5 (≈ 30.4 µM) | 25 (≈ 60.8 µM) | 12.5 (≈ 30.4 µM) | 25 (≈ 60.8 µM) | CCN(CC)CCOc1cc(O)c2c(=O)cc(-c3ccc4c(c3)OCCO4)oc2c1 |
| 12.5 (≈ 28.4 µM) | 12.5 (≈ 28.4 µM) | 6.25 (≈ 14.2 µM) | 25 (≈ 56.9 µM) | CCCN(CCC)CCOc1cc(O)c2c(=O)cc(-c3ccc4c(c3)OCCO4)oc2c1 |
| 6.25 (≈ 14.3 µM) | 12.5 (≈ 28.5 µM) | 6.25 (≈ 14.3 µM) | 12.5 (≈ 28.5 µM) | CN1CCN(CCOc2cc(O)c3c(=O)cc(-c4ccc5c(c4)OCCO5)oc3c2)CC1 |
| 12.5 (≈ 30.4 µM) | 25 (≈ 60.8 µM) | 6.25 (≈ 15.2 µM) | 25 (≈ 60.8 µM) | CCCCNCCOc1cc(O)c2c(=O)cc(-c3ccc4c(c3)OCCO4)oc2c1 |
| 12.5 (≈ 30.4 µM) | 25 (≈ 60.8 µM) | 12.5 (≈ 30.4 µM) | 25 (≈ 60.8 µM) | CC(C)CNCCOc1cc(O)c2c(=O)cc(-c3ccc4c(c3)OCCO4)oc2c1 |
| 12.5 (≈ 31.3 µM) | 25 (≈ 62.6 µM) | 6.25 (≈ 15.6 µM) | 25 (≈ 62.6 µM) | O=c1cc(-c2ccc3c(c2)OCCO3)oc2cc(OCCNCCO)cc(O)c12 |
| 3.12 (≈ 7.35 µM) | 6.25 (≈ 14.7 µM) | 6.25 (≈ 14.7 µM) | 12.5 (≈ 29.4 µM) | O=c1cc(-c2ccc3c(c2)OCCO3)oc2cc(OCCN3CCOCC3)cc(O)c12 |
| 6.25 (≈ 15.3 µM) | 12.5 (≈ 30.5 µM) | 12.5 (≈ 30.5 µM) | 12.5 (≈ 30.5 µM) | O=c1cc(-c2ccc3c(c2)OCCO3)oc2cc(OCCN3CCCC3)cc(O)c12 |
| 12.5 (≈ 40 µM) | 25 (≈ 80.1 µM) | 12.5 (≈ 40 µM) | 50 (≈ 160 µM) | O=c1cc(-c2ccc3c(c2)OCCO3)oc2cc(O)cc(O)c12 |
| 6.25 (≈ 14.8 µM) | 12.5 (≈ 29.5 µM) | 12.5 (≈ 29.5 µM) | 25 (≈ 59 µM) | O=c1cc(-c2ccc3c(c2)OCCO3)oc2cc(OCCNC3CCCC3)cc(O)c12 |
| 12.5 (≈ 31.5 µM) | 25 (≈ 62.9 µM) | 12.5 (≈ 31.5 µM) | 25 (≈ 62.9 µM) | CCCNCCOc1cc(O)c2c(=O)cc(-c3ccc4c(c3)OCCO4)oc2c1 |

Continued, compound first:

| Structure (SMILES) | MIC (Bacillus subtilis) [mg/L] | MIC (Staphylococcus aureus) [mg/L] | MIC (Pseudomonas fluorescens) [mg/L] | MIC (Escherichia coli) [mg/L] |
| --- | --- | --- | --- | --- |
| O=c1cc(-c2ccc3c(c2)OCCO3)oc2cc(OCCNC3CCCCC3)cc(O)c12 | 6.25 (≈ 14.3 µM) | 12.5 (≈ 28.6 µM) | 12.5 (≈ 28.6 µM) | 25 (≈ 57.1 µM) |
| O=c1cc(-c2ccc3c(c2)OCCO3)oc2cc(OCCNCc3ccccc3)cc(O)c12 | 3.12 (≈ 7.02 µM) | 6.25 (≈ 14 µM) | 6.25 (≈ 14 µM) | 12.5 (≈ 28.1 µM) |
| O=c1cc(-c2ccc3c(c2)OCCO3)oc2cc(OCCN3CCCCC3)cc(O)c12 | 6.25 (≈ 14.8 µM) | 12.5 (≈ 29.5 µM) | 12.5 (≈ 29.5 µM) | 12.5 (≈ 29.5 µM) |
| O=c1cc(-c2ccc3c(c2)OCCO3)oc2cc(OCCN3CCNCC3)cc(O)c12 | 6.25 (≈ 14.7 µM) | 12.5 (≈ 29.4 µM) | 6.25 (≈ 14.7 µM) | 12.5 (≈ 29.4 µM) |
| O=c1cc(-c2ccc3c(c2)OCCO3)oc2cc(OCCNCCN3CCOCC3)cc(O)c12 | 1.56 (≈ 3.33 µM) | 6.25 (≈ 13.3 µM) | 3.12 (≈ 6.67 µM) | 12.5 (≈ 26.7 µM) |
| O=c1cc(-c2ccc3c(c2)OCCO3)oc2cc(OCCNCCCN3CCOCC3)cc(O)c12 | 1.56 (≈ 3.24 µM) | 3.12 (≈ 6.48 µM) | 3.12 (≈ 6.48 µM) | 6.25 (≈ 13 µM) |
| O=c1cc(-c2ccc3c(c2)OCCO3)oc2cc(OCCNCc3ccc(F)cc3)cc(O)c12 | 1.56 (≈ 3.37 µM) | 3.12 (≈ 6.74 µM) | 6.25 (≈ 13.5 µM) | 12.5 (≈ 27 µM) |
| NC[C@H]1O[C@H](O[C@H]2[C@H](O)[C@@H](O[C@H]3O[C@H](CO)[C@@H](O)[C@H](N)[C@H]3O)[C@H](N)C[C@@H]2N)[C@H](N)[C@@H](O)[C@@H]1O [BEKANAMYCIN] | 0.39 (≈ 0.807 µM) | 1.56 (≈ 3.23 µM) | 3.12 (≈ 6.46 µM) | 3.12 (≈ 6.46 µM) |
| O=c1cc(-c2ccc(O)c(O)c2)oc2cc(O)cc(O)c12 [LUTEOLIN] | 25 (≈ 87.3 µM) | 50 (≈ 175 µM) | 25 (≈ 87.3 µM) | 50 (≈ 175 µM) |
| CC1(C)S[C@@H]2[C@H](NC(=O)Cc3ccccc3)C(=O)N2[C@H]1C(=O)O [PENICILLIN G] | 1.56 (≈ 4.67 µM) | 1.56 (≈ 4.67 µM) | 6.25 (≈ 18.7 µM) | 6.25 (≈ 18.7 µM) |
